Assays:
[1] = tested on: Hepatitis C virus; experiment: Antiviral activity against Hepatitis C virus genotype 1b harboring Y93H NS5A mutation transfected in human HuH7 cells after 72 hrs by luciferase assay; type: functional, cell-based, Hepacivirus hominis; conditions: Huh-7, 72 h
In short: (§1)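 Huh-7 cells were transiently electroporated with genotype 1b replicon RNA carrying the specified mutation and plated at 10000 cells/well. Compounds were added at 0.5% DMSO final for 72 h at 37°C. Read-out was Bright-Glo luciferase. EC50 is the mean of two independent runs within 2-fold of each other. A reference drug EC50 was measured alongside each mutant replicon to validate it.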

[2] = tested on: Hepatitis C virus; experiment: Antiviral activity against Hepatitis C virus genotype 1b Con 1 infected in human HuH7 cells at 160 nM after 72 hrs by luciferase assay in presence of 12 nM simeprevir; type: functional, Hepacivirus hominis, Huh-7
In short: (§2)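 Stable Con1 GT1b bicistronic luciferase replicon in Huh-7 cells, 8000 cells/well. Test compound and a marketed DAA or clemizole added alone or together at varied concentrations, 0.5% DMSO final. 72 h at 37°C, then luciferase read with Bright-Glo. Inhibition expressed as % of untreated control, with cytotoxicity run in parallel. CI and DRI derived by the Chou–Talalay median-effect method.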

[3] = tested on: Hepatitis C virus; experiment: Antiviral activity against Hepatitis C virus genotype 1b Con 1 infected in human HuH7 cells at 2.5 nM after 72 hrs by luciferase assay in presence of 3 nM simeprevir; type: functional, Hepacivirus hominis, Huh-7; in short: as §2
[4] = tested on: Hepatitis C virus; experiment: Antiviral activity against Hepatitis C virus genotype 1b Con 1 infected in human HuH7 cells at 2.5 nM after 72 hrs by luciferase assay in presence of 6 nM simeprevir; type: functional, Hepacivirus hominis, Huh-7; in short: as §2
[5] = tested on: Hepatitis C virus; experiment: Antiviral activity against Hepatitis C virus genotype 1b Con 1 infected in human HuH7 cells at 5 nM after 72 hrs by luciferase assay in presence of 15 uM clemizole; type: functional, Hepacivirus hominis, Huh-7
In short: (§3)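 Huh-7 cells stably carrying a GT1b Con1 bicistronic luciferase replicon, seeded at 8000 cells/well. The test compound and the partner DAA are dosed orthogonally at various concentrations, final 0.5% DMSO, then incubated 72 h at 37°C. Bright-Glo luciferase read-out gives replicon inhibition as % of untreated control. Cytotoxicity is checked in parallel by CellTiter-Fluor. CI and DRI are derived by the Chou–Talalay median-effect method.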

[6] = tested on: Hepatitis C virus; experiment: Antiviral activity against Hepatitis C virus genotype 1b Con 1 infected in human HuH7 cells at 160 nM after 72 hrs by luciferase assay in presence of 17.5 uM clemizole; type: functional, Hepacivirus hominis, Huh-7; in short: as §2
[7] = tested on: Hepatitis C virus; experiment: Antiviral activity against Hepatitis C virus genotype 1b harboring Y448H NS5B (palm) mutation transfected in human HuH7 cells after 72 hrs by luciferase assay; type: functional, cell-based, Hepacivirus hominis; conditions: Huh-7, 72 h; in short: as §1
[8] = tested on: Hepatitis C virus; experiment: Antiviral activity against Hepatitis C virus genotype 1b harboring P495A NS5B (thumb 1) mutation transfected in human HuH7 cells after 72 hrs by luciferase assay; type: functional, cell-based, Hepacivirus hominis; conditions: Huh-7, 72 h; in short: as §1
[9] = tested on: Hepatitis C virus; experiment: Antiviral activity against Hepatitis C virus genotype 1b Con 1 infected in human HuH7 cells at 80 nM after 72 hrs by luciferase assay in presence of 7.5 uM clemizole; type: functional, Hepacivirus hominis, Huh-7
In short: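 Con1 GT1b luciferase replicon Huh-7 cells, seeded at 8000 cells/well. The compound was combined orthogonally with clemizole across a range of concentrations (0.5% DMSO final) and incubated for 72 h at 37°C. Bright-Glo luciferase inhibition was expressed as a percentage of the untreated control. Cytotoxicity was run in parallel.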

[10] = tested on: Hepatitis C virus; experiment: Antiviral activity against Hepatitis C virus genotype 1b Con 1 infected in human HuH7 cells at 5 nM after 72 hrs by luciferase assay in presence of 12.5 uM clemizole; type: functional, Hepacivirus hominis, Huh-7; in short: as §3
[11] = tested on: Hepatitis C virus; experiment: Antiviral activity against Hepatitis C virus genotype 1b Con 1 infected in human HuH7 cells at 160 nM after 72 hrs by luciferase assay in presence of 5 uM clemizole; type: functional, Hepacivirus hominis, Huh-7; in short: as §2
[12] = tested on: Hepatitis C virus; experiment: Antiviral activity against Hepatitis C virus genotype 1b Con 1 infected in human HuH7 cells at 20 nM after 72 hrs by luciferase assay in presence of 10 uM clemizole; type: functional, Hepacivirus hominis, Huh-7; in short: as §2
[13] = tested on: Hepatitis C virus; experiment: Antiviral activity against Hepatitis C virus genotype 1b Con 1 infected in human HuH7 cells at 2.5 nM after 72 hrs by luciferase assay in presence of 0.16 nM daclatasvir; type: functional, Hepacivirus hominis, Huh-7; in short: as §2
[14] = tested on: Hepatitis C virus; experiment: Antiviral activity against Hepatitis C virus genotype 1b Con 1 infected in human HuH7 cells at 20 nM after 72 hrs by luciferase assay in presence of 15 uM clemizole; type: functional, Hepacivirus hominis, Huh-7; in short: as §3
[15] = tested on: Hepatitis C virus; experiment: Antiviral activity against Hepatitis C virus genotype 1b Con 1 infected in human HuH7 cells at 80 nM after 72 hrs by luciferase assay in presence of 20 uM clemizole; type: functional, Hepacivirus hominis, Huh-7; in short: as §3
[16] = tested on: Hepatitis C virus; experiment: Antiviral activity against Hepatitis C virus genotype 1b Con 1 infected in human HuH7 cells at 10 nM after 72 hrs by luciferase assay in presence of 20 uM clemizole; type: functional, Hepacivirus hominis, Huh-7; in short: as §2
[17] = tested on: Hepatitis C virus; experiment: Antiviral activity against Hepatitis C virus genotype 1b Con 1 infected in human HuH7 cells at 10 nM after 72 hrs by luciferase assay in presence of 0.08 nM daclatasvir; type: functional, Hepacivirus hominis, Huh-7; in short: as §2
[18] = tested on: Hepatitis C virus; experiment: Antiviral activity against Hepatitis C virus genotype 1b Con 1 infected in human HuH7 cells at 40 nM after 72 hrs by luciferase assay in presence of 0.16 nM daclatasvir; type: functional, Hepacivirus hominis, Huh-7; in short: as §3
[19] = tested on: Hepatitis C virus; experiment: Antiviral activity against Hepatitis C virus genotype 1b Con 1 infected in human HuH7 cells at 40 nM after 72 hrs by luciferase assay in presence of 0.02 nM daclatasvir; type: functional, Hepacivirus hominis, Huh-7; in short: as §3
[20] = tested on: Hepatitis C virus; experiment: Antiviral activity against Hepatitis C virus genotype 1b Con 1 infected in human HuH7 cells at 20 nM after 72 hrs by luciferase assay in presence of 0.04 nM daclatasvir; type: functional, Hepacivirus hominis, Huh-7; in short: as §2
[21] = tested on: Hepatitis C virus; experiment: Antiviral activity against Hepatitis C virus genotype 1b Con 1 infected in human HuH7 cells at 2.5 nM after 72 hrs by luciferase assay in presence of 24 nM simeprevir; type: functional, Hepacivirus hominis, Huh-7; in short: as §2
[22] = tested on: Hepatitis C virus; experiment: Antiviral activity against Hepatitis C virus genotype 1b Con 1 infected in human HuH7 cells at 2.5 nM after 72 hrs by luciferase assay in presence of 15 uM clemizole; type: functional, Hepacivirus hominis, Huh-7; in short: as §2
[23] = tested on: Hepatitis C virus; experiment: Antiviral activity against Hepatitis C virus genotype 1b Con 1 infected in human HuH7 cells at 80 nM after 72 hrs by luciferase assay in presence of 15 uM clemizole; type: functional, Hepacivirus hominis, Huh-7; in short: as §3
[24] = tested on: Hepatitis C virus; experiment: Antiviral activity against Hepatitis C virus genotype 1b Con 1 infected in human HuH7 cells at 20 nM after 72 hrs by luciferase assay in presence of 30 nM sofobuvir; type: functional, Hepacivirus hominis, Huh-7; in short: as §3
[25] = tested on: Hepatitis C virus; experiment: Antiviral activity against Hepatitis C virus genotype 1b Con 1 infected in human HuH7 cells at 160 nM after 72 hrs by luciferase assay in presence of 60 nM sofobuvir; type: functional, Hepacivirus hominis, Huh-7; in short: as §2
[26] = tested on: Hepatitis C virus; experiment: Antiviral activity against Hepatitis C virus genotype 1b Con 1 infected in human HuH7 cells at 20 nM after 72 hrs by luciferase assay in presence of 6 nM simeprevir; type: functional, Hepacivirus hominis, Huh-7; in short: as §3
[27] = tested on: Hepatitis C virus; experiment: Antiviral activity against Hepatitis C virus genotype 1b Con 1 infected in human HuH7 cells at 40 nM after 72 hrs by luciferase assay in presence of 60 nM sofobuvir; type: functional, Hepacivirus hominis, Huh-7; in short: as §3
[28] = tested on: Hepatitis C virus; experiment: Antiviral activity against Hepatitis C virus genotype 1b Con 1 infected in human HuH7 cells at 2.5 nM after 72 hrs by luciferase assay in presence of 20 uM clemizole; type: functional, Hepacivirus hominis, Huh-7; in short: as §2

O=C(c1nc2scc(C3CC3)n2c1Cl)N1CCN(C2CCCC2)C(=O)C1
EC50 [1]: 14 nM | CI [2]: 0.47 | CI [3]: 1.26 | CI [4]: 0.59 | CI [5]: 0.99 | CI [6]: 1.74 | EC50 [7]: 8 nM | EC50 [8]: 10 nM | CI [9]: 0.85 | CI [10]: 0.71 | CI [11]: 1.84 | CI [12]: 0.61 | CI [13]: 0.98 | CI [14]: 0.79 | CI [15]: 1.41 | CI [16]: 1.16 | CI [17]: 0.69 | CI [18]: 0.64 | CI [19]: 0.78 | CI [20]: 0.69 | CI [21]: 1.31 | CI [22]: 1.17 | CI [23]: 1 | CI [24]: 0.83 | CI [25]: 0.58 | CI [26]: 0.48 | CI [27]: 0.67 | CI [28]: 1.45

— ChEMBL document CHEMBL3425469, “Discovery of imidazo[2,1-b]thiazole HCV NS4B inhibitors exhibiting synergistic effect with other direct-acting antiviral agents” (J Med Chem, 2015)
